Assay outcomes: PubChem BioAssay, Broad Institute
S100A4 MyoIIA: inhibitors of S100A4-myosin IIA peptide binding, primary screen, biochemical, fluorescence polarization, TAMRA-MyoIIA peptide | hit rate 0.14% among 360,000 | AID 652163, 2013 | inhibition, % at 10.7 µM | Protein S100-A4 (Homo sapiens), P26447;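 active means mean inhibition of at least 70% across replicates, with every replicate also reaching that level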
Target sequence (P26447 whole entry, looked up): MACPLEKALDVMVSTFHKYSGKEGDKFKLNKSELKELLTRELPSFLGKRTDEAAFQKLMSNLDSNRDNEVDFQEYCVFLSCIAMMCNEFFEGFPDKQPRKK
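Test system: S100A4 monomer protein; Medium: HEPES pH 7.2 with CaCl2, KCl, NaCl, DTT, Triton; Probe or stimulus: TAMRA-labelled myosin IIA heavy-chain peptide probe, 5 nM; Doses: one dose per compound; Times: polarization read 5 min after assay mix addition, stable 5–60 min; Benchmarks: neutral control DMSO, positive control TFP.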
INS-1E GSIS act: GLuc luminescence reporter in INS-1E cells, primary screen for activators of glucose-dependent secretion of insulin. activation, % at 16.6 µM. hit rate 0.61% among 370,000. AID 743287, 2014. INS-1E GLuc reporter insulin secretion, 2-3 h;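 active means lowest replicate activation of at least 40%, so every replicate reaches that level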;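 further: 0% = median of neutral control wells and 100% = median of IBMX positive control wells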
ERp5 inh: inhibitors of ERp5-driven insulin aggregation, primary screen, biochemical, turbidity, absorbance 650 nm, single point | 90 min | inhibition, % at 9.99 µM | hit rate 0.05% among 350,000 | AID 651711, 2012;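 active means mean replicate inhibition above about 25%, with every replicate also reaching it, limit read from the data, passing the limit was not always enough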
SIRT5 inh: SIRT5 desuccinylase inhibitors, primary screen, biochemical, fluorescence imaging, single point, set 5 | NAD-dependent protein deacylase sirtuin-5, mitochondrial (Homo sapiens), Q9NXA8 | Purified SirT5, succinyl-peptide AMC, trypsin-coupled fluorescence | inhibition, % at 15 µM | hit rate 1.1% among 330,000 | AID 652115, 2013; in the data active means inhibition above about 15%
Target sequence (Q9NXA8 whole entry, looked up): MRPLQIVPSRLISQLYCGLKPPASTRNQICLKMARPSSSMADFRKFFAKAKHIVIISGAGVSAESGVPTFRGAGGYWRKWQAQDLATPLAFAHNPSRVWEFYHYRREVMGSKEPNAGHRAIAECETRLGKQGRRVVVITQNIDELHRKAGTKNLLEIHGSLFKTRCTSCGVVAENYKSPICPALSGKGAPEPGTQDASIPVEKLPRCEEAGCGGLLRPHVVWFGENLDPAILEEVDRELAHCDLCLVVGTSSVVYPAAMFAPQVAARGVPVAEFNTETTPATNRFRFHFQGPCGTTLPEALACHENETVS
PDI turbidity: inhibitors of human PDI, primary screen, biochemical, turbidity, single point, plate reader. Protein disulfide-isomerase (Homo sapiens), P07237. PDI insulin aggregation turbidity, A650, 90 min. inhibition, % at 10 µM. hit rate 0.052% among 350,000. AID 588391, 2011;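 active means mean inhibition across replicates of 30% or more, whatever share of single replicates reach that level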
Active calls of the source: *; ? = inconclusive; nt = no result shown; ! = not active in a repeat. In the library only some 1.5% were active in any assay of this set; here they are far more common.

SMILES	S100A4 MyoIIA	INS-1E GSIS act	ERp5 inh	SIRT5 inh	PDI turbidity
C[C@@H]1CN([C@@H](C)CO)C(=O)c2cc(NC(=O)CCC(F)(F)F)ccc2O[C@@H](C)CCCCO[C@H]1CN(C)C(=O)CCCN(C)C	8	5	-15	-2	nt
C[C@@H]1CN([C@H](C)CO)C(=O)c2cccc(NC(=O)CCCCCC(=O)Nc3ccccc3N)c2O[C@H]1CN(C)Cc1ccc(Cl)c(Cl)c1	4	2	5	15*	nt
Cn1c(O)c(/C=C2\C=NN=C2c2ccccc2)sc1=S	2	-6	1	0	6
O=C(C[C@@H]1CC[C@H](NC(=O)c2ccncc2)[C@H](CO)O1)Nc1ccc(-c2ccccc2)cc1	nt	6	nt	nt	nt
COc1ccc(S(=O)(=O)Nc2ccc3c(c2)C(=O)N([C@@H](C)CO)C[C@H](C)[C@@H](CN(C)Cc2ccc(Oc4ccccc4)cc2)O3)cc1	8	-3	7	25*	nt
CCCC(=O)Nc1ccc2c(c1)OC[C@@H](C)N(Cc1ccncc1)C[C@@H](C)[C@H](OC)CN(C)C2=O	3	-3	1	0	nt
CCNC(=O)C[C@@H]1CC[C@@H]2[C@H](COC[C@@H](O)CN2C(=O)C2CC2)O1	-1	2	1	-5	nt
C[C@H]1CN([C@@H](C)CO)C(=O)c2cc(NS(=O)(=O)c3ccc(F)cc3)ccc2O[C@@H]1CN(C)Cc1ccc(-c2ccccc2)cc1	-15	-38	-10	15*	nt
CCCC(=O)N1CC2(CN(C(C)=O)C2)c2c(n(C)c3cc(OC)ccc23)[C@H]1CO	nt	44	nt	nt	nt
CO[C@@H]1CC[C@@H]2CCN(C)C(=O)[C@@H](C)[C@H](OC)CN(C)C(=O)c3cc(C#N)ccc3OC[C@@H]1O2	12	16	-3	19*	nt
COc1ccc(NC(=O)N2CC(=O)N3[C@@H](CO)[C@@H](c4ccc(C#CCC5CCCC5)cc4)[C@@H]3C2)cc1	-6	-15	-3	1	nt
CC(C)(C)C(=O)Nc1sc2c(c1C#N)CCC2	-3	5	0	-1	6
Cc1ccccc1S(=O)(=O)NCC[C@H]1CC[C@H](NC(=O)C2CCCCC2)[C@H](CO)O1	-61	2	-2	-5	nt
N#C[C@@H]1[C@@H](c2ccc(-c3ccccc3)cc2)[C@H](CO)N1C(=O)Cc1ccccc1	?	-9	2	2	nt
COc1ccccc1S(=O)(=O)N1C[C@@H](O)COC[C@@H]2O[C@@H](CC(=O)O)CC[C@H]21	-2	1	1	-4	nt
CCOC(=O)c1oc2cccc(O)c2c1CN(Cc1ccccc1)C(C)=O	nt	nt	nt	nt	52*
O=C(OCC(=O)N1CCCC1)c1cc(Br)ccc1Cl	-2	-17	-5	18*	-5
COc1ccccc1-c1ccc(C2[C@@H]3CN(Cc4cccc(F)c4)C[C@H]2N3)cc1 (stereo partly drawn)	nt	-11	nt	nt	nt
CC(C)c1ccccc1NC(=O)c1cnccn1	53	30	1	20*	2
COc1cccc(OCc2ccc(Cn3nc(NC(=O)NCCc4ccc(OC)c(OC)c4)c4ccccc43)cc2)c1	-2	-5	-7	35*	-39
CCN(CC)S(=O)(=O)c1ccc(N2CCOCC2)c(NC(=O)c2ccc(NC(C)=O)cc2)c1	-3	-2	6	15*	4
Cc1noc(C)c1NC(=O)Nc1ccc2c(c1)C(=O)N([C@@H](C)CO)C[C@H](C)[C@H](CN(C)S(=O)(=O)c1ccc(Cl)cc1)OCCCC[C@@H](C)O2	-3	4	2	5	nt
COc1ccc2c3c(n(C)c2c1)[C@H](CO)N(C)CC31CCN(S(=O)(=O)c2cn(C)cn2)CC1	nt	17	nt	nt	nt
CO[C@@H]1CN(C)C(=O)c2cc(NC(C)=O)ccc2OC[C@@H](C)N(Cc2ccccn2)C[C@H]1C	4	-5	-3	0	nt
CCNC(=O)[C@@H]1[C@@H](CO)[C@@H]2Cn3c(ccc(-c4ccccc4F)c3=O)[C@H]1N2C(=O)CC	10	0	7	-10	nt
SMILES	S100A4 MyoIIA	INS-1E GSIS act	ERp5 inh	SIRT5 inh	PDI turbidity
CO[C@@H](CN(C)S(=O)(=O)c1cn(C)cn1)[C@H](C)CN(C(=O)Nc1ccc(F)cc1)[C@H](C)CO	-2	6	-1	0	nt
CC1(C)SC2c3ccccc3C(=O)N2[C@@H]1C(=O)NC1CC1 (stereo partly drawn)	4	42*	1	-4	0
CN1/C(=C\C=C(C#N)C#N)C(C)(C)c2ccccc21	160*	-6	-2	0	2
COc1ccccc1-c1cc(C(=O)NC(C)C)no1	-5	-9	-2	22*	-6
C[C@H]1CN([C@@H](C)CO)C(=O)c2cccc(NC(=O)c3ccc(-c4nccs4)cc3)c2O[C@H]1CN(C)C(=O)Nc1ccccc1	4	16	-5	0	nt
Cc1cccc(C)c1NC(=O)CN(Cc1ccccc1)Cc1ccccc1	-3	8	-7	34*	nt
Cc1ccc(/C=C2/SC(=O)N(CC(=O)N3CCOCC3)C2=O)s1	106*	1	4	-1	-3
Cc1cc2c3c(c1)C1(C(=O)N3C(C)(C)CC2C)C(C#N)=C(N)Oc2n[nH]c(C)c21 (stereo not drawn)	nt	26	nt	nt	38*
O=C(c1cccc(C(F)(F)F)c1)N1CCCC1	-4	-14	-3	0	-2
CCCCCCn1c(SCCC)nc2c1c(=O)[nH]c(=O)n2C	nt	nt	nt	nt	-17
O=C(C[C@H]1CC[C@@H](NS(=O)(=O)c2ccccc2)[C@@H](CO)O1)NCc1ccncn1	-7	15	?	21*	nt
CCC(C(=O)N1CCOCC1)n1nc(C)c2c(C)n(-c3ccccc3)nc2c1=O (stereo not drawn)	-1	9	-4	6	3
COc1ccc(/C=C/c2nc3ccccc3c(=O)n2-c2cccc(C(=O)O)c2)cc1	-19	-3	1	18*	8
C[C@@H]1CN([C@@H](C)CO)C(=O)Cc2cc(NC(=O)Nc3ccc(C(F)(F)F)cc3)ccc2O[C@H]1CN(C)C(=O)NC1CCCCC1	-5	-11	-3	-1	nt
CCOc1ncccc1C(=O)NNC(=O)c1ccccc1-n1cccc1	-3	54*	-4	1	8
CCCCCCCCCCCCCCCC[n+]1cccc2ccccc21	-10	159*	8	6	6
